Reference: ChEMBL document CHEMBL1153900, “Structure-activity studies of echinomycin antibiotics against drug-resistant and biofilm-forming Staphylococcus aureus and Enterococcus faecalis” (Bioorg Med Chem Lett, 2009)
Converted amounts (≈) assume the structure as drawn. The source made the active and inactive calls. The rule behind the calls is not given here.

What was measured:
Staphylococcus aureus [1] = assay: Inhibition of Staphylococcus aureus ATCC 35556 biofilm formation at MIC
Staphylococcus aureus [2] = assay: Antimicrobial activity against methicillin-resistant Staphylococcus aureus L32 clinical isolate by CLIS method; format: functional
How it was run: (§1)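 MIC and MBC determined against biofilm-forming strains: MSSA ATCC 35556, E. faecalis ATCC 29212, and two clinical biofilm-forming MRSA isolates (L32, L44) obtained from patient blood samples.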

Staphylococcus aureus [3] = assay: Inhibition of methicillin-resistant Staphylococcus aureus L32 clinical isolate biofilm formation assessed as concentration required to eradicate growth after 24 hrs; format: functional, isolateL32
How it was run: (§2)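 Modified Calgary pin-lid biofilm device, testing sessile bacteria seeded from an established biofilm. MBIC is the concentration giving no visible growth after 24 h incubation of preformed biofilm with antibiotic. MBEC is the minimal concentration that eradicates CFU/mL growth from the biofilm.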

Staphylococcus aureus [4] = assay: Antimicrobial activity against methicillin-resistant Staphylococcus aureus L32 clinical isolate assessed as reduction in bacterial load at 2 X MIC over 24 hrs by time-kill assay; format: functional
How it was run: (§3)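 Time-kill assay at 2× and 4× MIC over 24 h. Starting inoculum 5 × 10⁵ CFU/mL. Read-out is the mean change in bacterial density (log₁₀ CFU/mL) from the starting inoculum at 24 h, compared with a growth control.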

Enterococcus faecalis [5] = assay: Inhibition of Enterococcus faecalis ATCC 29212 biofilm formation assessed as visible growth after 24 hrs
Staphylococcus aureus [6] = assay: Inhibition of methicillin-susceptible Staphylococcus aureus ATCC 35556 biofilm formation assessed as concentration required to eradicate growth after 24 hrs
Staphylococcus aureus [7] = assay: Antimicrobial activity against methicillin-resistant Staphylococcus aureus L44 clinical isolate assessed as reduction in bacterial load at 4 fold MIC over 24 hrs by time-kill assay; format: functional
How it was run: as §3

Enterococcus faecalis [8] = assay: Inhibition of Enterococcus faecalis ATCC 29212 biofilm formation at MIC
Enterococcus faecalis [9] = assay: Antimicrobial activity against Enterococcus faecalis ATCC 29212 assessed as reduction in bacterial load at 4 fold MIC over 24 hrs by time-kill assay
Staphylococcus aureus [10] = assay: Antimicrobial activity against methicillin-susceptible Staphylococcus aureus ATCC 35556 assessed as reduction in bacterial load at 2 X MIC over 24 hrs by time-kill assay
Staphylococcus aureus [11] = assay: Inhibition of methicillin-resistant Staphylococcus aureus L44 clinical isolate biofilm formation assessed as concentration required to eradicate growth after 24 hrs; format: functional
How it was run: as §2

Enterococcus faecalis [12] = assay: Antimicrobial activity against Enterococcus faecalis ATCC 29212 assessed as reduction in bacterial load at 2 X MIC over 24 hrs by time-kill assay
Staphylococcus aureus [13] = assay: Antimicrobial activity against methicillin-susceptible Staphylococcus aureus ATCC 35556 by CLIS method
Staphylococcus aureus [14] = assay: Antimicrobial activity against methicillin-resistant Staphylococcus aureus L44 clinical isolate assessed as reduction in bacterial load at 2 X MIC over 24 hrs by time-kill assay; format: functional
How it was run: as §3

Staphylococcus aureus [15] = assay: Antimicrobial activity against methicillin-resistant Staphylococcus aureus L44 clinical isolate by CLIS method; format: functional
How it was run: as §1

HCT-116 = assay: Cytotoxicity against human HCT116 cells; format: functional, cell-based
Staphylococcus aureus [16] = assay: Inhibition of methicillin-susceptible Staphylococcus aureus ATCC 35556 biofilm formation assessed as visible growth after 24 hrs
Staphylococcus aureus [17] = assay: Antimicrobial activity against methicillin-resistant Staphylococcus aureus L32 clinical isolate assessed as reduction in bacterial load at 4 fold MIC over 24 hrs by time-kill assay; format: functional
How it was run: as §3

Staphylococcus aureus [18] = assay: Inhibition of methicillin-resistant Staphylococcus aureus L44 clinical isolate biofilm formation assessed as visible growth after 24 hrs; format: functional
How it was run: as §2

Enterococcus faecalis [19] = assay: Inhibition of Enterococcus faecalis ATCC 29212 biofilm formation assessed as concentration required to eradicate growth after 24 hrs
Staphylococcus aureus [20] = assay: Antimicrobial activity against methicillin-susceptible Staphylococcus aureus ATCC 35556 assessed as reduction in bacterial load at 4 fold MIC over 24 hrs by time-kill assay
Staphylococcus aureus [21] = assay: Inhibition of methicillin-resistant Staphylococcus aureus L32 clinical isolate biofilm formation assessed as visible growth after 24 hrs; format: functional
How it was run: as §2

Enterococcus faecalis [22] = assay: Antimicrobial activity against Enterococcus faecalis ATCC 29212 by CLIS method
Staphylococcus aureus [23] = assay: Inhibition of methicillin-susceptible Staphylococcus aureus ATCC […] biofilm formation assessed as concentration required to eradicate growth after 24 hrs; format: functional
How it was run: as §2

| SMILES | Activity (Staphylococcus aureus [1]) | MBC (Staphylococcus aureus [2]) | MIC (Staphylococcus aureus [2]) | log10CFU/ml (Staphylococcus aureus [4]) | log10CFU/ml (Staphylococcus aureus [7]) | Activity (Enterococcus faecalis [8]) | log10CFU/ml (Enterococcus faecalis [9]) | log10CFU/ml (Staphylococcus aureus [10]) | log10CFU/ml (Enterococcus faecalis [12]) | MBC (Staphylococcus aureus [13]) | MIC (Staphylococcus aureus [13]) | log10CFU/ml (Staphylococcus aureus [14]) | MBC (Staphylococcus aureus [15]) | MIC (Staphylococcus aureus [15]) | IC50 (HCT-116) | MBIC (Staphylococcus aureus [16]) | log10CFU/ml (Staphylococcus aureus [17]) | log10CFU/ml (Staphylococcus aureus [20]) | MBC (Enterococcus faecalis [22]) | MIC (Enterococcus faecalis [22]) | other results |
| --- | --- | --- | --- | --- | --- | --- | --- | --- | --- | --- | --- | --- | --- | --- | --- | --- | --- | --- | --- | --- | --- |
| CS[C@H]1SC[C@H]2C(=O)N(C)[C@@H](C(C)C)C(=O)OC[C@@H](NC(=O)c3cnc4ccccc4n3)C(=O)N[C@@H](C)C(=O)N(C)[C@@H]1C(=O)N(C)[C@@H](C(C)C)C(=O)OC[C@@H](NC(=O)c1cnc3ccccc3n1)C(=O)N[C@@H](C)C(=O)N2C [ECHINOMYCIN] | Active | 0.91 µM (≈ 1 µg/mL) | 0.03 µM (≈ 0.033 µg/mL) | 0.61 | -1.23 | Active | -1.42 | -1.54 | 0.04 | 0.45 µM (≈ 0.496 µg/mL) | 0.01 µM (≈ 0.011 µg/mL) | 0.423 | 0.45 µM (≈ 0.496 µg/mL) | 0.03 µM (≈ 0.033 µg/mL) | < 0.003 µM | 0.03 µM | -2.39 | -1.79 | 0.11 µM (≈ 0.121 µg/mL) | 0.01 µM (≈ 0.011 µg/mL) | MBIC (Staphylococcus aureus [3]): >4 µM; MBIC (Enterococcus faecalis [5]): 0.22 µM; MBEC (Staphylococcus aureus [6]): 0.22 µM; MBIC (Staphylococcus aureus [11]): >4 µM; MBIC (Staphylococcus aureus [18]): >4 µM; MBIC (Enterococcus faecalis [19]): 0.22 µM; MBIC (Staphylococcus aureus [21]): >4 µM |
| CS[C@H]1SC[C@H](N(C)C(=O)[C@H](C)NC(=O)[C@@H](CO)NC(=O)c2cnc3ccccc3n2)C(=O)N(C)[C@@H](C(C)C)C(=O)OC[C@@H](NC(=O)c2cnc3ccccc3n2)C(=O)N[C@@H](C)C(=O)N(C)[C@@H]1C(=O)N(C)[C@H](C(=O)O)C(C)C [DEPSIECHINOSERINE] |  | > 14 µM | > 14 µM |  |  |  |  |  |  | > 14 µM | > 14 µM |  | > 14 µM | > 14 µM | 4.6 µM |  |  |  | > 14 µM | 14 µM (≈ 15.7 µg/mL) |  |
| CS[C@@H]1[C@H]2C(=O)N(C)[C@@H](C(C)C)C(=O)OC[C@@H](NC(=O)c3cnc4ccccc4n3)C(=O)N[C@@H](C)C(=O)N(C)[C@@H](C[S+]1[O-])C(=O)N(C)[C@@H](C(C)C)C(=O)OC[C@@H](NC(=O)c1cnc3ccccc3n1)C(=O)N[C@@H](C)C(=O)N2C (stereo partly drawn) | Active | 7.17 µM (≈ 8.01 µg/mL) | 1.79 µM (≈ 2 µg/mL) | -1.35 | -2.24 | Active | -1.04 | -3.39 | 0.69 | 3.58 µM (≈ 4 µg/mL) | 0.9 µM (≈ 1.01 µg/mL) | -1.09 | 7.17 µM (≈ 8.01 µg/mL) | 1.79 µM (≈ 2 µg/mL) | 0.4 µM | 3.6 µM | -2.15 | -3.24 | > 14 µM | 0.22 µM (≈ 0.246 µg/mL) | MBEC (Enterococcus faecalis [5]): >4 µM; MBEC (Enterococcus faecalis [19]): >4 µM; MBEC (Staphylococcus aureus [23]): >4 µM |
| CS[C@@H](SC[C@@H](C(=O)N(C)[C@H](C(=O)O)C(C)C)N(C)C(=O)[C@H](C)NC(=O)[C@@H](CO)NC(=O)c1cnc2ccccc2n1)[C@@H](C(=O)N(C)[C@H](C(=O)O)C(C)C)N(C)C(=O)[C@H](C)NC(=O)[C@@H](CO)NC(=O)c1cnc2ccccc2n1 [ECHINOSERINE] |  | > 14 µM | > 14 µM |  |  |  |  |  |  | > 14 µM | > 14 µM |  | > 14 µM | > 14 µM | 13.4 µM |  |  |  | > 14 µM | > 14 µM |  |
